Active and inactive are the calls of the source. The rule behind the calls is not given here.
What was measured:
HeLa [1] = assay: Induction of apoptosis in human HeLa cells assessed as cleaved PARP protein expression at 0.1 uM incubated for 24 hrs by Western blot analysis relative to control; format: functional
Summary of the method: (§1)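 HeLa cells treated at 0.1 or 0.5 μM for 24 or 48 h, washed in ice-cold PBS, lysed on ice 30 min, cleared at 15 000g, 4 °C. 10 μg protein per lane on SDS-PAGE, transferred to PVDF, blocked overnight in 5% BSA at 4 °C. Primary antibodies 2 h at room temperature, peroxidase secondaries 1 h, ECL detection. Membranes reprobed for GAPDH; densitometry reported as protein/GAPDH ratio.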

HeLa [2] = assay: Induction of apoptosis in human HeLa cells assessed as MCL1 protein expression at 0.1 uM incubated for 24 hrs by Western blot analysis relative to control; format: functional; summary of the method: as §1
HeLa [3] = assay: Induction of apoptosis in human HeLa cells assessed as XIAP protein expression at 0.1 uM incubated for 24 hrs by Western blot analysis relative to control; format: functional; summary of the method: as §1
[4] = Cytotoxicity against human PBL assessed as reduction in cell viability incubated for 72 hrs by MTT assay; format: cell-based; conditions: peripheral blood lymphocytes (PBL)
Summary of the method: (§2)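 PBLs from healthy donor buffy coats isolated by density-gradient centrifugation, washed, held overnight at 1.0 × 10^6 cells/mL in RPMI-1640 with 10% FBS. Nonadherent cells reseeded at 5 × 10^5 cells/mL, either with 2.5 μg/mL PHA (proliferating) or without (resting). Graded compound concentrations for 72 h, viability by MTT. GI50 = concentration inhibiting growth 50%; mean ± SEM of three separate experiments.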

HeLa [5] = assay: Induction of cell cycle arrest in human Hela cells assessed as cdc25c expression at 0.1 uM incubated for 48 hrs by Western blot analysis relative to control; format: functional; summary of the method: as §1
HeLa [6] = assay: Induction of cell cycle arrest in human Hela cells assessed as cdc25c expression at 0.1 uM incubated for 24 hrs by Western blot analysis relative to control; format: functional; summary of the method: as §1
[7] = Cytotoxicity against human PBL assessed as reduction in cell viability in presence of mitogenic stimulus phytohaemagglutinin incubated for 72 hrs by MTT assay; format: cell-based; summary of the method: as §2
HeLa [8] = assay: Induction of cell cycle arrest in human Hela cells assessed as cyclin B expression at 0.1 uM incubated for 48 hrs by Western blot analysis relative to control; format: functional; summary of the method: as §1
HeLa [9] = assay: Induction of cell cycle arrest in human Hela cells assessed as phosphorylated cdc2 expression at 0.1 uM incubated for 48 hrs by Western blot analysis relative to control; format: functional; summary of the method: as §1
HeLa [10] = assay: Induction of cell cycle arrest in human Hela cells assessed as accumulation at G2/M phase incubated for 24 hrs by PI staining based flow cytometric analysis; format: functional
HeLa [11] = assay: Induction of apoptosis in human HeLa cells assessed as XIAP protein expression at 0.5 uM incubated for 24 hrs by Western blot analysis relative to control; format: functional; summary of the method: as §1
HeLa [12] = assay: Induction of apoptosis in human Hela cells assessed as increase in apoptotic cells at 0.5 uM incubated for 24 to 48 hrs by Annexin V-FITC/propidium iodide staining based flow cytometry; format: functional, cell-based; conditions: time hrs 24-48
Summary of the method: (§3)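 HeLa cells exposed 24 or 48 h, harvested, double-stained with annexin-V-FITC and PI, then read by flow cytometry. Gates: live (annexin-V–/PI–), early apoptotic (annexin-V+/PI–), late apoptotic (annexin-V+/PI+), necrotic (annexin-V–/PI+). Mean ± SEM of three independent experiments.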

HeLa [13] = assay: Induction of cell cycle arrest in human Hela cells assessed as accumulation at G2/M phase at 0.125 uM incubated for 24 hrs by PI staining based flow cytometric analysis; format: functional
Summary of the method: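 5 × 10^5 HeLa cells treated 24 h over a range of concentrations, fixed in ice-cold 70% ethanol, treated with lysis buffer containing RNase A and 0.1% Triton X-100, PI-stained. DNA content read by flow cytometry; phase distribution is mean ± SEM of three experiments.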

HeLa [14] = assay: Induction of apoptosis in human HeLa cells assessed as cleaved PARP protein expression at 0.5 uM incubated for 24 hrs by Western blot analysis relative to control; format: functional; summary of the method: as §1
HeLa [15] = assay: Induction of cell cycle arrest in human Hela cells assessed as cyclin B expression at 0.5 uM incubated for 24 hrs by Western blot analysis relative to control; format: functional; summary of the method: as §1
HeLa [16] = assay: Induction of cell cycle arrest in human Hela cells assessed as cyclin B expression at 0.1 uM incubated for 24 hrs by Western blot analysis relative to control; format: functional; summary of the method: as §1
HeLa [17] = assay: Induction of apoptosis in human Hela cells assessed as increase in necrotic cells at 0.5 uM incubated for 24 to 48 hrs by Annexin V-FITC/propidium iodide staining based flow cytometry; format: functional, cell-based; conditions: time hrs 24-48; summary of the method: as §3
HeLa [18] = assay: Induction of apoptosis in human HeLa cells assessed as MCL1 protein expression at 0.1 uM incubated for 48 hrs by Western blot analysis relative to control; format: functional; summary of the method: as §1
HeLa [19] = assay: Induction of apoptosis in human HeLa cells assessed as cleaved PARP protein expression at 0.1 uM incubated for 48 hrs by Western blot analysis relative to control; format: functional; summary of the method: as §1
HeLa [20] = assay: Induction of cell cycle arrest in human Hela cells assessed as cyclin B expression at 0.5 uM incubated for 48 hrs by Western blot analysis relative to control; format: functional; summary of the method: as §1
HeLa [21] = assay: Induction of cell cycle arrest in human Hela cells assessed as phosphorylated cdc2 expression at 0.5 uM incubated for 24 hrs by Western blot analysis relative to control; format: functional; summary of the method: as §1
HeLa [22] = assay: Induction of cell cycle arrest in human Hela cells assessed as cdc25c expression at 0.5 uM incubated for 24 hrs by Western blot analysis relative to control; format: functional; summary of the method: as §1
HeLa [23] = assay: Induction of apoptosis in human HeLa cells assessed as XIAP protein expression at 0.1 uM incubated for 48 hrs by Western blot analysis relative to control; format: functional; summary of the method: as §1
HeLa [24] = assay: Induction of reactive oxygen species generation in human HeLa cells at 0.5 uM treated for 48 hrs by H2DCFDA staining based flow cytometry; format: functional, cell-based
Summary of the method: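 After treatment, HeLa cells pelleted and resuspended in PBS containing 0.1 μM H2DCFDA, incubated 30 min at 37 °C, then washed back into PBS. DCF fluorescence measured by flow cytometry (excitation 488 nm, emission 530 nm). Mean ± SEM of three independent experiments.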

HeLa [25] = assay: Induction of cell cycle arrest in human Hela cells assessed as phosphorylated cdc2 expression at 0.1 uM incubated for 24 hrs by Western blot analysis relative to control; format: functional; summary of the method: as §1
HeLa [26] = assay: Induction of apoptosis in human HeLa cells assessed as MCL1 protein expression at 0.5 uM incubated for 48 hrs by Western blot analysis relative to control; format: functional; summary of the method: as §1
HeLa [27] = assay: Induction of apoptosis in human HeLa cells assessed as cleaved PARP protein expression at 0.5 uM incubated for 48 hrs by Western blot analysis relative to control; format: functional; summary of the method: as §1
HeLa [28] = assay: Induction of cell cycle arrest in human Hela cells assessed as phosphorylated cdc2 expression at 0.5 uM incubated for 48 hrs by Western blot analysis relative to control; format: functional; summary of the method: as §1
HeLa [29] = assay: Induction of apoptosis in human HeLa cells assessed as MCL1 protein expression at 0.5 uM incubated for 24 hrs by Western blot analysis relative to control; format: functional; summary of the method: as §1
HeLa [30] = assay: Induction of cell cycle arrest in human Hela cells assessed as reduction of cells at S phase 1 uM incubated for 24 hrs by PI staining based flow cytometric analysis; format: functional
HeLa [31] = assay: Induction of cell cycle arrest in human Hela cells assessed as accumulation at M phase at 1 uM incubated for 24 hrs by PI staining based flow cytometric analysis; format: functional
HeLa [32] = assay: Induction of cell cycle arrest in human Hela cells assessed as accumulation at G2/M phase at 0.25 uM incubated for 24 hrs by PI staining based flow cytometric analysis; format: functional
Summary of the method: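 HeLa cells (5 × 10^5) exposed to compound at several concentrations for 24 h, then collected, fixed in ice-cold 70% ethanol, treated with lysis buffer containing RNase A and 0.1% Triton X-100, stained with propidium iodide. DNA content measured by flow cytometry; percentage of cells in each cycle phase derived from DNA histograms. Mean ± SEM of three experiments.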

CCOC(=O)c1cc2c(n1Cc1cc(OC)cc(OC)c1)-c1oncc1CCC2
fold change (FC) (HeLa [1]): 17.65 | fold change (FC) (HeLa [2]): 0.37 | fold change (FC) (HeLa [3]): 0.91 | GI50 at 72 h [4]: > 100 µM | fold change (FC) (HeLa [5]): 0.23 | fold change (FC) (HeLa [6]): 0.23 | GI50 at 72 h [7]: > 100 µM | fold change (FC) (HeLa [8]): 2.39 | fold change (FC) (HeLa [9]): 0.17 | Activity (HeLa [10]): Dose-dependent effect | fold change (FC) (HeLa [11]): 0.54 | Activity (HeLa [12]): Active | Activity (HeLa [13]): Active | fold change (FC) (HeLa [14]): 42.13 | fold change (FC) (HeLa [15]): 64.07 | fold change (FC) (HeLa [16]): 18.74 | Activity (HeLa [17]): Active | fold change (FC) (HeLa [18]): 0.37 | fold change (FC) (HeLa [19]): 13.8 | fold change (FC) (HeLa [20]): 2.05 | fold change (FC) (HeLa [21]): 0.31 | fold change (FC) (HeLa [22]): 0.05 | fold change (FC) (HeLa [23]): 0.12 | Activity (HeLa [24]): Active | fold change (FC) (HeLa [25]): 0.51 | fold change (FC) (HeLa [26]): 0.38 | fold change (FC) (HeLa [27]): 42.83 | fold change (FC) (HeLa [28]): 0.31 | fold change (FC) (HeLa [29]): 0.11

CCOC(=O)c1cc2c(n1Cc1cccc(OC)c1)-c1oncc1CCC2
GI50 at 72 h [4]: > 100 µM | Activity (HeLa [30]): Active | GI50 at 72 h [7]: > 100 µM | Activity (HeLa [31]): Active

CCOC(=O)c1c(Cl)c2c(n1Cc1cc(OC)cc(OC)c1)-c1oncc1CCC2
GI50 at 72 h [4]: > 100 µM | GI50 at 72 h [7]: > 100 µM | Activity (HeLa [32]): Active
